Data on 22 compounds can be found in publication PMC7797712 (Medicinal Chemistry Research, 2021).

The experiment deals with cytoplasmic HBV-DNA replication in AML12HBV10 cells. The experiment can be described thus: Antiviral assay in AML12HBV10 cells. The experiment is classed as cell-based, hepatitis B virus. The following applies: for EC50: Hepatitis B virus, AML12HBV10, 48 h, read-out: EC50 (50% inhibitory concentration of cytoplasmic HBV-DNA replication); for Anti-HBV potency compared with 27 (58031), in words: AML12HBV10 cells, SAR statement of the text. In short, it runs like this: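 AML12-derived mouse hepatocyte line carrying a tetracycline-inducible, envelope-deficient HBV genome; seeded at 2 × 10^4 cells/well in tetracycline-free medium. Next day, mock or twofold serial dilution (10 to 0.08 µM) for 48 h. Cells lysed in Tris-HCl pH 7.5/EDTA/NaCl/1% NP-40. Half the lysate NaOH-denatured, neutralised, dot-blotted and hybridised with 32P-labelled HBV minus-strand riboprobe. Phosphorimager quantification; EC50 = concentration reducing HBV DNA by 50%.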

For `O=C1CCN(C(=O)Nc2ccc(F)c(Cl)c2)CN1Cc1ccc(F)cc1` [Compound 21, N-(3-chloro-4-fluorophenyl)-3-(4-fluorobenzyl)-4-oxotetrahydropyrimidine-1(2H)-carboxamide], the EC50 stood at 2.02 µM.

As for `O=C1CCN(C(=O)Nc2ccc(F)c(Cl)c2)CN1CCc1ccc(F)cc1` [Compound 22, N-(3-chloro-4-fluorophenyl)-3-(4-fluorophenethyl)-4-oxotetrahydropyrimidine-1(2H)-carboxamide], the EC50 worked out at 5.08 µM.

Regarding `COc1ccc(CN2CN(C(=O)Nc3ccc(F)c(Cl)c3)CCC2=O)c(OC)c1` [Compound 28, N-(3-chloro-4-fluorophenyl)-3-(2,4-dimethoxybenzyl)-4-oxotetrahydropyrimidine-1(2H)-carboxamide], the “Anti-HBV potency compared with 27 (58031), in words” value is on record as “slightly weaker potency”.

Regarding `O=C1CCN(C(=O)Nc2ccc(F)c(Cl)c2)CN1Cc1ccncc1` [Compound 29, N-(3-chloro-4-fluorophenyl)-4-oxo-3-(pyridin-4-ylmethyl)tetrahydropyrimidine-1(2H)-carboxamide], the “Anti-HBV potency compared with 27 (58031), in words” value is reported as “less active”.

As for `O=C1CCN(C(=O)Nc2ccc(F)c(Cl)c2)CN1Cc1ccccn1` [Compound 30, N-(3-chloro-4-fluorophenyl)-4-oxo-3-(pyridin-2-ylmethyl)tetrahydropyrimidine-1(2H)-carboxamide], the “Anti-HBV potency compared with 27 (58031), in words” value is “less active”.

For the compound `O=C1CCN(C(=O)Nc2ccc(F)c(Cl)c2)CN1CC1CCN(c2ccccc2)C1` (stereo not shown) [Compound 32, N-(3-chloro-4-fluorophenyl)-4-oxo-3-((1-phenylpyrrolidin-3-yl)methyl)tetrahydropyrimidine-1(2H)-carboxamide], the “Anti-HBV potency compared with 27 (58031), in words” value is “failed to improve the potencies”.

Turning to `O=C1CCN(C(=O)Nc2ccc(F)c(Cl)c2)CN1CC1CN(c2ccccc2)C(=O)O1` (stereo not shown) [Compound 33, N-(3-chloro-4-fluorophenyl)-4-oxo-3-((2-oxo-3-phenyloxazolidin-5-yl)methyl)tetrahydropyrimidine-1(2H)-carboxamide], the “Anti-HBV potency compared with 27 (58031), in words” value was “failed to improve the potencies”.

With `O=C1CCN(C(=O)Nc2cccc(Cl)c2)CN1Cc1ccc(F)cc1F` [Compound 35, N-(3-chlorophenyl)-3-(2,4-difluorobenzyl)-4-oxotetrahydropyrimidine-1(2H)-carboxamide], the “Anti-HBV potency compared with 27 (58031), in words” value is listed as “comparable activities”.

As to `O=C1CCN(C(=O)Nc2ccc(F)c(C(F)F)c2)CN1Cc1ccc(F)cc1F` [Compound 36, 3-(2,4-difluorobenzyl)-N-(3-(difluoromethyl)-4-fluorophenyl)-4-oxotetrahydropyrimidine-1(2H)-carboxamide], the “Anti-HBV potency compared with 27 (58031), in words” value is “comparable activities”.

As to `O=C1CCN(C(=O)Nc2cc(F)c(F)c(F)c2)CN1Cc1ccc(F)cc1F` [Compound 40, 3-(2,4-difluorobenzyl)-4-oxo-N-(3,4,5-trifluorophenyl)tetrahydropyrimidine-1(2H)-carboxamide], the “Anti-HBV potency compared with 27 (58031), in words” value is “reduced the activities”.

In the case of `O=C1CCN(C(=O)Nc2cc(F)c(F)cc2Cl)CN1Cc1ccc(F)cc1F` [Compound 41, N-(2-chloro-4,5-difluorophenyl)-3-(2,4-difluorobenzyl)-4-oxotetrahydropyrimidine-1(2H)-carboxamide], the “Anti-HBV potency compared with 27 (58031), in words” value is given as “reduced the activities”.

With `O=C1CCN(C(=O)Nc2cc(Cl)c(F)c(Cl)c2)CN1Cc1ccc(F)cc1F` [Compound 42, N-(3,5-dichloro-4-fluorophenyl)-3-(2,4-difluorobenzyl)-4-oxotetrahydropyrimidine-1(2H)-carboxamide], the “Anti-HBV potency compared with 27 (58031), in words” value was “reduced the activities”.

Take `O=C1CCN(C(=O)NCc2ccccc2F)CN1Cc1ccc(F)cc1F` [Compound 43, 3-(2,4-difluorobenzyl)-N-(2-fluorobenzyl)-4-oxotetrahydropyrimidine-1(2H)-carboxamide]: the “Anti-HBV potency compared with 27 (58031), in words” value was “not tolerated”.

For `CC1CC(=O)N(Cc2ccc(F)cc2F)CN1C(=O)Nc1ccc(F)c(Cl)c1` (stereo not shown) [Compound 44, N-(3-chloro-4-fluorophenyl)-3-(2,4-difluorobenzyl)-6-methyl-4-oxotetrahydropyrimidine-1(2H)-carboxamide], the “Anti-HBV potency compared with 27 (58031), in words” value is on record as “reduced activity”.

`O=C1CC(Cc2cc(F)c(F)cc2F)N(C(=O)Nc2ccc(F)c(Cl)c2)CN1Cc1ccc(F)cc1F` (stereo not shown) [Compound 45, N-(3-chloro-4-fluorophenyl)-3-(2,4-difluorobenzyl)-4-oxo-6-(2,4,5-trifluorobenzyl)tetrahydropyrimidine-1(2H)-carboxamide]: the “Anti-HBV potency compared with 27 (58031), in words” value is “deteriorated the potency”.

For `O=C1CC(CN2CCC(F)(F)CC2)N(C(=O)Nc2ccc(F)c(Cl)c2)CN1Cc1ccc(F)cc1F` (stereo not shown) [Compound 46, N-(3-chloro-4-fluorophenyl)-3-(2,4-difluorobenzyl)-6-((4,4-difluoropiperidin-1-yl)methyl)-4-oxotetrahydropyrimidine-1(2H)-carboxamide], the “Anti-HBV potency compared with 27 (58031), in words” value is given as “deteriorated the potency”.

Take `O=C1CC(CN2CCC(F)(F)C2)N(C(=O)Nc2ccc(F)c(Cl)c2)CN1Cc1ccc(F)cc1F` (stereo not shown) [Compound 47, N-(3-chloro-4-fluorophenyl)-3-(2,4-difluorobenzyl)-6-((3,3-difluoropyrrolidin-1-yl)methyl)-4-oxotetrahydropyrimidine-1(2H)-carboxamide]: the “Anti-HBV potency compared with 27 (58031), in words” value was “deteriorated the potency”.

With `CC1(C)CN(C(=O)Nc2ccc(F)c(Cl)c2)CN(Cc2ccc(F)cc2F)C1=O` [Compound 48, N-(3-chloro-4-fluorophenyl)-3-(2,4-difluorobenzyl)-5,5-dimethyl-4-oxotetrahydropyrimidine-1(2H)-carboxamide], the “Anti-HBV potency compared with 27 (58031), in words” value was “diminished the activities only by two to threefold”.

In the case of `O=C1C2CCCC2N(C(=O)Nc2ccc(F)c(Cl)c2)CN1Cc1ccc(F)cc1F` (stereo not shown) [Compound 49, N-(3-chloro-4-fluorophenyl)-3-(2,4-difluorobenzyl)-4-oxooctahydro-1H-cyclopenta[d]pyrimidine-1-carboxamide], the “Anti-HBV potency compared with 27 (58031), in words” value is listed as “diminished the activities only by two to threefold”.

As for `O=C(Nc1ccc(F)c(Cl)c1)N1CC(c2ccccc2)C(=O)N(Cc2ccc(F)cc2F)C1` (stereo not shown) [Compound 50, N-(3-chloro-4-fluorophenyl)-3-(2,4-difluorobenzyl)-4-oxo-5-phenyltetrahydropyrimidine-1(2H)-carboxamide], the “Anti-HBV potency compared with 27 (58031), in words” value is recorded as “comparable or slightly better potencies”.

As for `O=C(Nc1ccc(F)c(Cl)c1)N1CC(Cc2ccccc2)C(=O)N(Cc2ccc(F)cc2F)C1` (stereo not shown) [Compound 51, 5-benzyl-N-(3-chloro-4-fluorophenyl)-3-(2,4-difluorobenzyl)-4-oxotetrahydropyrimidine-1(2H)-carboxamide], the “Anti-HBV potency compared with 27 (58031), in words” value is recorded as “diminished the activities only by two to threefold”.

As to `O=C(Nc1ccc(F)c(Cl)c1)N1CC(n2cc(C3CC3)nn2)C(=O)N(Cc2ccc(F)cc2F)C1` (stereo not shown) [Compound 52, N-(3-chloro-4-fluorophenyl)-5-(4-cyclopropyl-1H-1,2,3-triazol-1-yl)-3-(2,4-difluorobenzyl)-4-oxotetrahydropyrimidine-1(2H)-carboxamide], the “Anti-HBV potency compared with 27 (58031), in words” value was “comparable or slightly better potencies”.
